Two compounds from ChEMBL document CHEMBL4017517, “Small Molecule Inhibitors Simultaneously Targeting Cancer Metabolism and Epigenetics: Discovery of Novel Nicotinamide Phosphoribosyltransferase (NAMPT) and Histone Deacetylase (HDAC) Dual Inhibitors” (J Med Chem, 2017) can be followed below.

Active and inactive are the calls of the source. The calls are words filed in the database; no cut-off is given here.

The subject of series [1] is HCT-116. Briefly: cells. The class given is functional, cell-based. To be noted: Homo sapiens, HCT-116, 72 h.
Another series deals with MDA-MB-231. Briefly: cells. The class given is functional, cell-based. To be noted: Homo sapiens, MDA-MB-231, 72 h.
Another series has as its system HepG2. Briefly: cells. It counts as functional, cell-based. The note with it: Homo sapiens, HepG2, 72 h.
The subject of series [2] is HCT-116. Briefly: Antitumor activity against human HCT116 cells xenografted in BALB/C nude mouse assessed as tumor growth inhibition at 15 mg/kg, ip bid administered for 21 consecutive days measured after 30 to 33 days post implantation relative to control. The class given is functional. The note with it: HCT-116, ip, read-out: TGI. The method, boiled down:
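HCT116 cells implanted subcutaneously in right axilla of male BALB/C nude mice (18–20 g). Dosing began at tumor volume about 100–300 mm³; five mice per treatment, eight controls. Given ip bid for 21 consecutive days in 0.1% Tween 80 in normal saline, with vehicle controls. Caliper volume TV = 1/2 × a × b² measured every 3 days. Mice sacrificed day 30–33 post-implant; TGI calculated at end of treatment.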

The target of series [3] is Nicotinamide phosphoribosyltransferase (Homo sapiens, UniProt P43490). Kind of series: Inhibition of human recombinant NAMPT using NAM as substrate preincubated for 5 mins followed by substrate addition measured after 15 mins by fluorescence assay.
Sequence of Nicotinamide phosphoribosyltransferase (P43490 whole entry, the tested form may be a part): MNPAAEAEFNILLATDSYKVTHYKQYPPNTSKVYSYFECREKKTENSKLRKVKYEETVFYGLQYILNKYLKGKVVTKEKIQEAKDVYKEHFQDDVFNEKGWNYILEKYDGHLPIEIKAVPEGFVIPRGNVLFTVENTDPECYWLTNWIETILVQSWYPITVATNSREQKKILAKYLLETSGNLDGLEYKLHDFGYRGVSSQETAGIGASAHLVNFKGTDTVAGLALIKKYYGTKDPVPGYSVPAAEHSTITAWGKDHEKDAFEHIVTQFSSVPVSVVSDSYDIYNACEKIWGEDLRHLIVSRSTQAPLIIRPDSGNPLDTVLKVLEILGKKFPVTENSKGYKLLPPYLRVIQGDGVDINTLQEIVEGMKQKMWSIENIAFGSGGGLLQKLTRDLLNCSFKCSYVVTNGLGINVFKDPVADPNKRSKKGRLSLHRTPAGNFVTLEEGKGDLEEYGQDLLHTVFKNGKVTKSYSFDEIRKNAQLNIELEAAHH
The target in another series is Histone deacetylase 1 (Homo sapiens, UniProt Q13547). Briefly: Inhibition of human recombinant HDAC1 (1 to 482 residues) expressed in Baculovirus using Ac-Leu-Gly-Lys(Ac)-AMC as substrate preincubated for 5 mins followed by substrate addition measured after 30 mins by fluorescence assay.
Sequence of Histone deacetylase 1 (Q13547 whole entry, the tested form may be a part): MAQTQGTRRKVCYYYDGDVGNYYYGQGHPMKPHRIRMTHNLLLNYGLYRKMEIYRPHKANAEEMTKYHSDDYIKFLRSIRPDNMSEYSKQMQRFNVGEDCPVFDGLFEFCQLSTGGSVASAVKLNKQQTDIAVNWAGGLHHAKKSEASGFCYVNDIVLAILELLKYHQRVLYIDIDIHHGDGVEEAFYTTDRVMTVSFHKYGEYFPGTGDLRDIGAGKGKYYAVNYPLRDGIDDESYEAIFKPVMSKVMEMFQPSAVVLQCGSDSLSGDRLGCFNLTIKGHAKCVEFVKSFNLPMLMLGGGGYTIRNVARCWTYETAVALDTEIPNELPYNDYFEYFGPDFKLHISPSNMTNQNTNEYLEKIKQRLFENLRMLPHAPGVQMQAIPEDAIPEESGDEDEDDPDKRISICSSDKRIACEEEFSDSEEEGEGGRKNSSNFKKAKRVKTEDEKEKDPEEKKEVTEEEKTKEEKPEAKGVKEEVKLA
A short description of series [4]: Terminal half life in BALB/C nude mouse at 25 mg/kg, po. To be noted: in vivo, read-out: beta t1/2 (converted). It counts as ADME, organism-based. A digest of the protocol:
(§1)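 Mice given a single oral dose of 25 mg/kg. Plasma pharmacokinetics sampled to obtain terminal half-life and Cmax.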

Series [5] in a line: Cmax in BALB/C nude mouse at 25 mg/kg, po. It counts as ADME, organism-based. Details: dose 25 mg/kg, route oral. The note with it: in vivo. A digest of the protocol:
as §1

The subject of series [6] is HCT-116. Briefly: Antitumor activity against human HCT116 cells xenografted in BALB/C nude mouse assessed as tumor growth inhibition at 25 mg/kg, po administered as single dose for 14 consecutive days measured after 30 to 33 days post implantation. The class given is functional, organism-based. The method, boiled down: (§2)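 Male BALB/C nude mice (18–20 g) bearing subcutaneous HCT116 right-axilla tumors; treatment started at about 100–300 mm³. Five mice per treatment, eight controls. Dosed po 25 mg/kg/day for 14 consecutive days as suspension in 0.5% carboxymethyl cellulose; controls got vehicle. Tumor volume (1/2 × length × width²) and body weight recorded every 3 days. Sacrifice day 30–33 post-implant.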
On the technique in general: In xenograft studies the graft and the host belong to different species.

The subject of the next series is Mus musculus. Briefly: Toxicity in BALB/C nude mouse xenografted with human HCT116 cells assessed as change in body weight at 25 mg/kg, po administered as single dose for 14 consecutive days measured during compound dosing. The class given is organism-based. To be noted: in vivo. The method, boiled down:
as §2

`O=C(/C=C/c1cccnc1)NCCCCC1CCN(C(=O)c2ccccc2)CC1` [DAPORINAD]: the IC50 (usually the midpoint of a concentration-inhibition curve) in the series on HCT-116 [1] was 1600 nM; in the series on MDA-MB-231, 1300 nM; with HepG2, 890 nM. In addition, in the series with HCT-116 [2], the inhibition in vivo at 15 mg/kg worked out at 39%.
Take `Nc1ccccc1NC(=O)c1ccc(NC(=S)NCc2cccnc2)cc1`: the IC50 is 116 to 120 nM in series [3], 1600 nM on Histone deacetylase 1, 1000 nM with HCT-116 [1] and 4200 nM with HepG2. Besides, the half-life in [4] is 1.8 h. In series [5], the Cmax (as a rule, the maximum level reached in the sampled fluid or tissue) stood at 2300 nM. For the same compound, the TGI entry in the series on HCT-116 [6] is “Active”. In addition, the Activity result in the series with Mus musculus is “Non-Toxic”.
